IC50 data for 28 compounds are collected here from BindingDB's records for doi:10.1016/j.ejmech.2020.112417 (University of Houston, 2020).

The pIC50 is −log10 of the IC50, conventionally taken in molar units. Read a high pIC50 as a low IC50.

pIC50: −log10 of the molar value.

For this experiment, the target named is Nucleotide-binding oligomerization domain-containing protein 2 (Homo sapiens, UniProt Q9HC29). The experiment is described as follows: Inhibition of human NOD2 expressed in HEK293 cells coexpressing NFkappaB-SEAP reporter measured after 7 to 9 hrs by HEKBIue reporter assay. In a few lines: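 IC50 values reported as the mean of two or three determinations ± standard deviation.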
Chain of Nucleotide-binding oligomerization domain-containing protein 2 (Q9HC29 whole entry, the tested form may be a part): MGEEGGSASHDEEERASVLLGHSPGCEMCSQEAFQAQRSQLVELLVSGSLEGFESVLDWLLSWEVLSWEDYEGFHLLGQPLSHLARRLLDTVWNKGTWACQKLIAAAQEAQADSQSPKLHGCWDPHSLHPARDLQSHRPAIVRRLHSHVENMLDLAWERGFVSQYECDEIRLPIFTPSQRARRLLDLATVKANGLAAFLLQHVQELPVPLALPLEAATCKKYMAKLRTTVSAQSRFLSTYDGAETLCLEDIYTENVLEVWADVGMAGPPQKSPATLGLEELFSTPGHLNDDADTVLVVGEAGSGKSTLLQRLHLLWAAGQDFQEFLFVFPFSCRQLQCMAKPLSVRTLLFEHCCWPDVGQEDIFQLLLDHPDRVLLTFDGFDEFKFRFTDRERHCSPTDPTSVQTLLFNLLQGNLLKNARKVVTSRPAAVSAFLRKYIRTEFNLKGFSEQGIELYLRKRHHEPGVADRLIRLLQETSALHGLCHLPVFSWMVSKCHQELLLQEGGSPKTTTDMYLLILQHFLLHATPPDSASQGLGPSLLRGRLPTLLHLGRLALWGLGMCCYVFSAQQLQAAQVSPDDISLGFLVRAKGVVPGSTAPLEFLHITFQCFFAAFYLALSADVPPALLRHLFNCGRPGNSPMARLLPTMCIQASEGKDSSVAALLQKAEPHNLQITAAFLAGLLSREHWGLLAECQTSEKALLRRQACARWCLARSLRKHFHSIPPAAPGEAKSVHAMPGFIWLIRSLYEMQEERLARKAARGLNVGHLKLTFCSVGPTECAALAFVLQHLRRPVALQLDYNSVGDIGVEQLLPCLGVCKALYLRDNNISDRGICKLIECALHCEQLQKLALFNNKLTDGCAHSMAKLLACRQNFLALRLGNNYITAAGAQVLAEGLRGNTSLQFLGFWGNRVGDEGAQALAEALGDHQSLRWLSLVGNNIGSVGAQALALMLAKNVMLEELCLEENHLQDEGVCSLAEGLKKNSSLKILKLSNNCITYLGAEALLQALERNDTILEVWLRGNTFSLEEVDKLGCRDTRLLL

For the compound `COc1cc(NS(C)(=O)=O)cc(-c2cc(-c3ccc(N4CCNCC4)cc3)cnc2C)c1`, the pIC50 is 5.43.
As to `CCS(=O)(=O)Nc1cc(OC)cc(-c2cc(-c3ccc(N4CCNCC4)cc3)cnc2C)c1`, the negative-log IC50 (pIC50) is 5.28.
The same measure for `CCCS(=O)(=O)Nc1cc(OC)cc(-c2cc(-c3ccc(N4CCNCC4)cc3)cnc2C)c1`: 5.57; for `COc1cc(NS(=O)(=O)C(C)C)cc(-c2cc(-c3ccc(N4CCNCC4)cc3)cnc2C)c1`: 6.28; for `COc1cc(NS(C)(=O)=O)cc(-c2cc(-c3ccc(N4CCNCC4)cc3)cnc2N)c1`: 6.41.
As for `CCCS(=O)(=O)Nc1cc(OC)cc(-c2cc(-c3ccc(N4CCNCC4)cc3)cnc2N)c1`, the figure is 6.61; as for `COc1cc(NS(=O)(=O)C(C)C)cc(-c2cc(-c3ccc(N4CCNCC4)cc3)cnc2N)c1`, 6.92.
As for `COc1cc(NS(=O)(=O)c2ccccc2)cc(-c2cc(-c3ccc(N4CCNCC4)cc3)cnc2N)c1`, the figure is 7.28.
In the case of `CCOc1cc(NS(=O)(=O)C(C)C)cc(-c2cc(-c3ccc(N4CCNCC4)cc3)cnc2N)c1`, the pIC50 was 7.34.
As for `CC(C)Oc1cc(NS(=O)(=O)C(C)C)cc(-c2cc(-c3ccc(N4CCNCC4)cc3)cnc2N)c1`, the figure is 6.49.
As for `CCCS(=O)(=O)Nc1cc(-c2cc(-c3ccc(N4CCNCC4)cc3)cnc2N)ccc1OC`, the figure is 6.38.
The same measure for `CCCS(=O)(=O)Nc1cc(-c2cc(-c3ccc(N4CCNCC4)cc3)cnc2N)ccc1O`: less than 5.30; for `CCCS(=O)(=O)Nc1cc(-c2cc(-c3ccc(N4CCNCC4)cc3)cnc2N)ccc1C`: 5.97.
Regarding `CCCS(=O)(=O)Nc1cc(-c2cc(-c3ccc(N4CCNCC4)cc3)cnc2N)cc(OC)c1OC`, the negative-log IC50 (pIC50) was 9.00.
The same measure for `CCCS(=O)(=O)Nc1cc(-c2cc(-c3ccc(N4CCNCC4)cc3)cnc2N)cc2c1OCCO2`: 5.61; for `CCCS(=O)(=O)Nc1cc(-c2cc(-c3ccc(N4CCNCC4)cc3)cnc2N)cc(C)c1OC`: 6.89.
The same measure for `CCCS(=O)(=O)Nc1cc(-c2cc(-c3ccc(N4CCNCC4)cc3)cnc2N)cc(F)c1OC`: 7.59; for `CCCS(=O)(=O)Nc1cc(-c2cc(-c3ccc(N4CCNCC4)cc3)cnc2N)cc(Cl)c1OC`: 7.34; for `COc1cc(-c2cc(-c3ccc(N4CCNCC4)cc3)cnc2N)cc(F)c1OC`: 6.23.
On to `CCCS(=O)(=O)NCc1cc(-c2cc(-c3ccc(N4CCNCC4)cc3)cnc2N)ccc1OC`, for which the pIC50 was 5.89.
`CCCS(=O)(=O)N1CCc2ccc(-c3cc(-c4ccc(N5CCNCC5)cc4)cnc3N)cc21` had a pIC50 of 5.62.
For `CCCS(=O)(=O)N1CCOc2ccc(-c3cc(-c4ccc(N5CCNCC5)cc4)cnc3N)cc21`, the negative logarithm of the IC50 (pIC50) is 6.00.
The same measure for `CCCS(=O)(=O)Nc1cc(-c2cncc(-c3ccc(N4CCNCC4)cc3)c2)cc(F)c1OC`: 6.45; for `CCCS(=O)(=O)Nc1cc(-c2cc(-c3ccc(N4CCNCC4)cc3)cnc2C)cc(F)c1OC`: 5.59.
Compound `CCCS(=O)(=O)Nc1cc(-c2cc(-c3cccc(S(C)(=O)=O)c3)cnc2N)ccc1OC` showed a negative-log IC50 (pIC50) of 5.58.
As for `CCCS(=O)(=O)Nc1cc(-c2cc(-c3cccc(N4CCNCC4)c3)cnc2N)cc(F)c1OC`, the figure is 7.80; as for `CCCS(=O)(=O)Nc1cc(-c2cc(-c3ccc(N4CCNCC4)cc3)cnc2N)cc(OC)c1C`, 5.48.
The same measure for `CCCS(=O)(=O)Nc1ccc(-c2cc(-c3ccc(N4CCNCC4)cc3)cnc2C)cc1OC`: 5.53.
